Assay results from ChEMBL document CHEMBL2311390, “Synthesis and preliminary evaluation of pharmacological properties of some piperazine derivatives of xanthone” (Bioorg Med Chem, 2013).

Experiments:
Rattus norvegicus [1] = assay: Hypotensive activity in normotensive Wistar rat assessed as reduction of systolic blood pressure at 0.31 mg/kg, iv after 10 mins; format: functional, Artery
Summary of the method: (§1)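 Male normotensive Wistar rats (170–350 g) anaesthetised with thiopental 75 mg/kg ip; right carotid artery cannulated with heparinised saline-filled polyethylene tubing for pressure recording. After a 5 min stabilisation, compound given into the caudal vein at 1 mL/kg. Systolic pressure is recorded at 0, 5, 10, 20, 30 and 60 min, and the data are reported as mean ± SEM of five to six animals, with one-way ANOVA.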

Rattus norvegicus [2] = assay: Hypotensive activity in normotensive Wistar rat assessed as reduction of systolic blood pressure at 0.625 mg/kg, iv after 20 mins; format: functional, Artery; summary of the method: as §1
Rattus norvegicus [3] = assay: Hypotensive activity in normotensive Wistar rat assessed as reduction of diastolic blood pressure at 0.16 mg/kg, iv after 60 mins; format: functional, Artery
Summary of the method: (§2)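 Male normotensive Wistar rats were anaesthetised with thiopental 75 mg/kg ip. The right carotid artery was cannulated with heparinised saline for pressure recording. After 5 min of stabilisation, compound was injected into the tail vein at 1 mL/kg. Systolic and diastolic pressure were followed up to 60 min. Data are means ± SEM of 5–6 rats, analysed by one-way ANOVA.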

Rattus norvegicus [4] = assay: Hypotensive activity in normotensive Wistar rat assessed as reduction of systolic blood pressure at 0.16 mg/kg, iv after 30 mins; format: functional, Artery; summary of the method: as §1
Rattus norvegicus [5] = assay: Hypotensive activity in normotensive Wistar rat assessed as reduction of systolic blood pressure at 0.625 mg/kg, iv after 10 mins; format: functional, Artery; summary of the method: as §1
Rattus norvegicus [6] = assay: Hypotensive activity in normotensive Wistar rat assessed as reduction of diastolic blood pressure at 0.16 mg/kg, iv after 30 mins; format: functional, Artery; summary of the method: as §2
Rattus norvegicus [7] = assay: Hypotensive activity in normotensive Wistar rat assessed as reduction of systolic blood pressure at 0.31 mg/kg, iv after 20 mins; format: functional, Artery; summary of the method: as §1
Rattus norvegicus [8] = assay: Hypotensive activity in normotensive Wistar rat assessed as reduction of diastolic blood pressure at 1.25 mg/kg, iv after 30 mins; format: functional, Artery; summary of the method: as §2
Rattus norvegicus [9] = assay: Hypotensive activity in normotensive Wistar rat assessed as reduction of systolic blood pressure at 1.25 mg/kg, iv after 10 mins; format: functional, Artery; summary of the method: as §1
Rattus norvegicus [10] = assay: Cardiotoxicity in Wistar rat assessed as QT interval at 10 mg/kg, iv after 10 mins by ECG analysis; format: toxicity, organism-based; design: dose 10 mg/kg, route intravenous; conditions: in vivo
Rattus norvegicus [11] = assay: Cardiotoxicity in Wistar rat assessed as PQ interval at 10 mg/kg, iv after 10 mins by ECG analysis; format: toxicity, organism-based; design: dose 10 mg/kg, route intravenous; conditions: in vivo
Rattus norvegicus [12] = assay: Cardiotoxicity in Wistar rat assessed as PQ interval at 10 mg/kg, iv after 5 mins by ECG analysis; format: toxicity, organism-based; design: dose 10 mg/kg, route intravenous; conditions: in vivo
Summary of the method: (§3)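 Male normotensive Wistar rats, 170–350 g, six per group. Compound given iv at a constant volume of 1 mL/kg. ECG was recorded just before dosing and at 1, 5 and 15 min after. PQ, QRS and QT intervals and heart rate were read from the trace. Groups were compared by one-way ANOVA.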

Rattus norvegicus [13] = assay: Cardiotoxicity in Wistar rat assessed as QT interval at 5 mg/kg, iv after 15 mins by ECG analysis; format: toxicity, organism-based; design: dose 5 mg/kg, route intravenous; conditions: in vivo, 0.25 h; summary of the method: as §3
Rattus norvegicus [14] = assay: Cardiotoxicity in Wistar rat assessed as PQ interval at 5 mg/kg, iv after 15 mins by ECG analysis; format: toxicity, organism-based; design: dose 5 mg/kg, route intravenous; conditions: in vivo, 0.25 h; summary of the method: as §3
Rattus norvegicus [15] = assay: Cardiotoxicity in Wistar rat assessed as hear beats per min at 5 mg/kg, iv after 15 mins by ECG analysis; format: toxicity, organism-based; design: dose 5 mg/kg, route intravenous; conditions: in vivo, 0.25 h; summary of the method: as §3
Rattus norvegicus [16] = assay: Cardiotoxicity in Wistar rat assessed as QRS interval at 5 mg/kg, iv after 10 mins by ECG analysis; format: toxicity, organism-based; design: dose 5 mg/kg, route intravenous; conditions: in vivo
Rattus norvegicus [17] = assay: Cardiotoxicity in Wistar rat assessed as QT interval at 5 mg/kg, iv after 10 mins by ECG analysis; format: toxicity, organism-based; design: dose 5 mg/kg, route intravenous; conditions: in vivo

In the case of `COc1ccccc1N1CCN(CCCOc2cccc3c(=O)c4ccccc4oc23)CC1.Cl`, the Activity (Rattus norvegicus [1]) is reported as 122.8 mmHg, the Activity (Rattus norvegicus [2]) is reported as 129.5 mmHg and the Activity (Rattus norvegicus [3]) is reported as 95.2 mmHg. The Activity (Rattus norvegicus [4]) was 111.4 mmHg, the Activity (Rattus norvegicus [5]) was 125.5 mmHg and the Activity (Rattus norvegicus [6]) was 100 mmHg. The Activity (Rattus norvegicus [7]) was 121 mmHg.
Work on `COc1ccccc1N1CCN(CC(COc2cccc3c(=O)c4ccccc4oc23)OC(C)=O)CC1.Cl` (racemic) yielded an Activity (Rattus norvegicus [8]) of 90.8 mmHg, an Activity (Rattus norvegicus [9]) of 118.4 mmHg and an Activity (Rattus norvegicus [2]) of 122.2 mmHg. For the same compound, the Activity (Rattus norvegicus [5]) was 123.8 mmHg.
`COc1ccccc1N1CCN(CC(O)COc2cccc3c(=O)c4ccccc4oc23)CC1.Cl` (racemic) was tested, and the Activity (Rattus norvegicus [1]) was 121.8 mmHg, the Activity (Rattus norvegicus [3]) was 101.5 mmHg and the Activity (Rattus norvegicus [4]) was 115.7 mmHg. The Activity (Rattus norvegicus [6]) was 101.8 mmHg and the Activity (Rattus norvegicus [7]) was 120.6 mmHg.
`Cl.Cl.Cl.O=c1c2ccc(Cl)cc2oc2c(OCC(O)CN3CCN(CCOc4ccccc4)CC3)cccc12` (racemic) was tested, and the Activity (Rattus norvegicus [8]) was 100.6 mmHg, the Activity (Rattus norvegicus [9]) was 115.2 mmHg and the Activity (Rattus norvegicus [10]) was 50.48 ms. It also gave an Activity (Rattus norvegicus [11]) of 33.6 ms and an Activity (Rattus norvegicus [12]) of 33.12 ms.
With `Cl.Cl.Cl.O=c1c2ccc(Cl)cc2oc2c(OCC(O)CN3CCN(C/C=C/c4ccccc4)CC3)cccc12` (racemic) the Activity (Rattus norvegicus [13]) was 74.6 ms, the Activity (Rattus norvegicus [14]) was 45.2 ms and the Activity (Rattus norvegicus [15]) was 329.3 bpm. For the same compound, the Activity (Rattus norvegicus [16]) was 20.2 ms and the Activity (Rattus norvegicus [17]) was 74.7 ms.
Work on `Cl.Cl.Cl.O=c1c2ccc(Cl)cc2oc2c(OCC(O)CN3CCN(Cc4ccccc4)CC3)cccc12` (racemic) yielded an Activity (Rattus norvegicus [10]) of 72.8 ms, an Activity (Rattus norvegicus [11]) of 41.1 ms and an Activity (Rattus norvegicus [12]) of 41.9 ms.
Work on `Cl.Cl.O=c1c2ccccc2oc2c(OCC(O)CN3CCN(C/C=C/c4ccccc4)CC3)cccc12` (racemic) yielded an Activity (Rattus norvegicus [13]) of 77.6 ms, an Activity (Rattus norvegicus [14]) of 41.7 ms and an Activity (Rattus norvegicus [15]) of 309 bpm. For the same compound, the Activity (Rattus norvegicus [16]) was 23.5 ms and the Activity (Rattus norvegicus [17]) was 77 ms.
